Reference: ChEMBL document CHEMBL1125376, “Class III antiarrhythmic activity of novel substituted 4-[(methylsulfonyl)amino]benzamides and sulfonamides” (J Med Chem, 1992)
Each block holds one molecule with its values, some of them ahead of it.

Columns and labels:
[1] = species on record: Canis familiaris; assay: Effect on the transmembrane potential of dog Purkinje fibers paced at a basic cycle length of stimulation of 1000 ms, repolarization time to -60 mV, at a concentration of 0.3 uM; type: functional; settings: Canis lupus familiaris, Purkinje fiber
How it was run: (§1)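 Purkinje fiber bundles were taken from pentobarbital-anesthetized mongrel dogs. They were superfused at 37.5-38.0 °C with Tyrode's (mM: NaCl 138, KCl 4, CaCl2 2, NaHCO3 24, MgCl2 0.5, Na2HPO4 1.8, dextrose 5) gassed with 95% O2-5% CO2, pH 7.3-7.4. Stimulation used 2.0 ms pulses at twice threshold. Fibers were equilibrated ≥1 h before drug. Action potentials were recorded at 4-6 sites and averaged per fiber.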

[2] = species on record: Canis familiaris; assay: Effect on the transmembrane potential of dog Purkinje fibers paced at a basic cycle length of stimulation of 300 ms, repolarization time to -60 mV; type: functional; settings: Canis lupus familiaris; Purkinje fiber; how it was run: as §1
[3] = species on record: Canis familiaris; assay: Effect on the transmembrane potential of dog Purkinje fibers paced at a basic cycle length of stimulation of 1000 ms, repolarization time to -60 mV; type: functional; settings: Canis lupus familiaris; Purkinje fiber; how it was run: as §1
[4] = system: Canis familiaris; assay: Heart rate, after intravenous administration in open-chest anesthetized dogs at dose of 0.05 mg/kg; type: functional, Canis lupus familiaris; settings: dose 5.0 mg/kg, in the assay text read “5.0 mg/kg” for “0.05 mg/kg”
How it was run: (§2)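 Mongrel dogs, pentobarbital-anesthetized (30 mg/kg iv plus 5 mg/kg per h), open chest. Compound given iv. Atrial and ventricular effective refractory periods and conduction times measured during pacing at 300 ms, along with heart rate and mean arterial pressure. Two doses per compound, chosen from dose-response runs. Values are % change from predrug, mean ± SE.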

[5] = system: Canis familiaris; assay: Heart rate, after intravenous administration in open-chest anesthetized dogs at dose of 0.5 mg/kg; type: functional, Canis lupus familiaris; settings: dose 10.0 mg/kg, in the assay text read “10.0 mg/kg” for “0.5 mg/kg”; how it was run: as §2
[6] = system: Canis familiaris; assay: Ventricular conduction time, after intravenous administration in open-chest anesthetized dogs at dose of 0.5 mg/kg; type: functional, Canis lupus familiaris, Heart; settings: dose 10.0 mg/kg, in the assay text read “10.0 mg/kg” for “0.5 mg/kg”; how it was run: as §2
[7] = system: Canis familiaris; assay: Ventricular effective refractory period, after intravenous administration in open-chest anesthetized dogs at dose of 0.05 mg/kg; type: functional, Canis lupus familiaris, Heart; settings: dose 5.0 mg/kg, in the assay text read “5.0 mg/kg” for “0.05 mg/kg”; how it was run: as §2
[8] = system: Canis familiaris; assay: Ventricular effective refractory period, after intravenous administration in open-chest anesthetized dogs at dose of 0.5 mg/kg; type: functional, Canis lupus familiaris, Heart; settings: dose 10.0 mg/kg, in the assay text read “10.0 mg/kg” for “0.5 mg/kg”; how it was run: as §2
[9] = system: Canis familiaris; assay: Mean arterial pressure, after intravenous administration in open-chest anesthetized dogs at dose of 0.05 mg/kg; type: functional, Canis lupus familiaris, Artery; settings: dose 5.0 mg/kg, in the assay text read “5.0 mg/kg” for “0.05 mg/kg”; how it was run: as §2
[10] = system: Canis familiaris; assay: Mean arterial pressure, after intravenous administration in open-chest anesthetized dogs at dose of 0.5 mg/kg; type: functional, Canis lupus familiaris, Artery; settings: dose 10.0 mg/kg, in the assay text read “10.0 mg/kg” for “0.5 mg/kg”; how it was run: as §2
[11] = system: Canis familiaris; assay: Atrial conduction time, after intravenous administration in open-chest anesthetized dogs at dose of 10.0 mg/kg
[12] = system: Canis familiaris; assay: Atrial effective refractory period, after intravenous administration in open-chest anesthetized dogs at dose of 10.0 mg/kg
[13] = Maximum rate of depolarization of the upstroke of the action potential at 3 uM concentration; design: unit not given beside the values
How it was run: (§3)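 Purkinje fiber bundles from pentobarbital-anesthetized mongrel dogs, superfused at 37.5-38.0 °C with Tyrode's solution (95% O2-5% CO2, pH 7.3-7.4). Stimulation with 2.0 ms square pulses at 2× threshold. Fibers equilibrated at least 1 h before drug. Action potentials recorded at four to six sites, control vs drug, and averaged per fiber.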

[14] = species on record: Canis familiaris; assay: Effect on the transmembrane potential of dog Purkinje fibers paced at a basic cycle length of stimulation of 1000 ms, repolarization time to -60 mV, at a concentration of 3 uM; type: functional; settings: Canis lupus familiaris, Purkinje fiber; how it was run: as §1
[15] = species on record: Canis familiaris; assay: Effect on the transmembrane potential of dog Purkinje fibers paced at a basic cycle length of stimulation of 300 ms, repolarization time to -60 mV at 0.3 uM concentration; type: functional; settings: Canis lupus familiaris, Purkinje fiber; how it was run: as §1
[16] = species on record: Canis familiaris; assay: Effect on the transmembrane potential of dog Purkinje fibers paced at a basic cycle length of stimulation of 1000 ms, repolarization time to -60 mV at 0.3 uM concentration; type: functional; settings: Canis lupus familiaris, Purkinje fiber; how it was run: as §1
[17] = species on record: Canis familiaris; assay: Effect on the transmembrane potential of dog Purkinje fibers paced at a basic cycle length of stimulation of 300 ms, repolarization time to -60 mV, at a concentration of 3 uM; type: functional; settings: Canis lupus familiaris, Purkinje fiber; how it was run: as §1
[18] = system: Canis familiaris; assay: Effect on atrial effective refractory period, after intravenous administration in open-chest anesthetized dogs at dose of 1.0 mg/kg
[19] = species on record: Canis familiaris; assay: Effect on the transmembrane potential of dog Purkinje fibers paced at a basic cycle length of stimulation of 1000 ms, repolarization time to -60 mV at 3 uM concentration; type: functional; settings: Canis lupus familiaris, Purkinje fiber; how it was run: as §1
[20] = species on record: Canis familiaris; assay: Effect on the transmembrane potential of dog Purkinje fibers paced at a basic cycle length of stimulation of 300 ms, repolarization time to -60 mV at 3 uM concentration; type: functional; settings: Canis lupus familiaris, Purkinje fiber; how it was run: as §1
[21] = Maximum rate of depolarization of the upstroke of the action potentia at 3 uM concentration; how it was run: as §3

SMILES: CN(CCN1CCn2c1nc1ccccc12)S(=O)(=O)c1ccc(NS(C)(=O)=O)cc1.Cl
- APD60 [1]: 30
- APD60 [2]: 16
- APD60 [3]: 30
- Change [4]: -15%
- Change [5]: -24%
- Change [6]: -5%
- Change [7]: 18%
- Change [8]: 19%
- Change [9]: -9%
- Change [10]: -8%
- Change [11]: 3%
- Change [12]: 66%

- Vmax [13]: -3
SMILES: Cl.Cn1c(N2CCN(C(=O)c3ccc(NS(C)(=O)=O)cc3)CC2)nc2ccccc21
- APD60 [14]: 75
- APD60 [15]: 6
- APD60 [16]: 17
- APD60 [17]: 33
- Change [18]: 33%

SMILES: CN(CCNS(=O)(=O)c1ccc(NS(C)(=O)=O)cc1)c1nc2ccccc2n1C.Cl
- APD60 [19]: 50
- APD60 [20]: 16

- Vmax [21]: 6
- Vmax [13]: 1
SMILES: CN(CCNc1nc2ccccc2n1C)S(=O)(=O)c1ccc(NS(C)(=O)=O)cc1.Cl
- APD60 [19]: 67
- APD60 [20]: 19
